Experimental data: ChEMBL document CHEMBL4020833, “A Systematic Exploration of Macrocyclization in Apelin-13: Impact on Binding, Signaling, Stability, and Cardiovascular Effects” (J Med Chem, 2018)
Starred links: 1 amine or outer side, 2 acyl side, 3 side chain; linkers in the order of their positions; H or OH if unused. Positions of bridges follow the written chain, without caps; N, C: chain ends. Non-standard residues stand in square brackets, D forms with d. Residues, ends and D or L forms follow the SMILES beside them. *: point of attachment. X1 = O=C([C@H](CCN(CC=[*:3])S(=O)(=O)c1ccccc1[N+](=O)[O-])N[*:1])[*:2]; X6 = N=C(N)NCCC[C@H](NC(=O)[C@@H]1CCC(=O)N1)C(=O)[C@@H]1CCCN1*; X3 = C=CCN([C@@H](CCCNC(=N)N)C(=O)[*:2])[*:1]; X5 = O=C([C@H](CCNCC=[*:3])N[*:1])[*:2]; AllylGly = C=CC[C@H](N)C(=O)O; pGlu = O=C1CC[C@@H](C(=O)O)N1; Nle = CCCC[C@H](N)C(=O)O; CO = O=C([*:1])[*:2]

Tests used:
[1] = target: T1, Apelin receptor (Homo sapiens, UniProt P35414); assay: Displacement of [125I]-[Nle75, Tyr77] Pyr1-apelin-13 from YFP-tagged human APJ receptor expressed in HEK293 cell membranes after 1 hr by gamma-counting method
T1 sequence (P35414 whole entry): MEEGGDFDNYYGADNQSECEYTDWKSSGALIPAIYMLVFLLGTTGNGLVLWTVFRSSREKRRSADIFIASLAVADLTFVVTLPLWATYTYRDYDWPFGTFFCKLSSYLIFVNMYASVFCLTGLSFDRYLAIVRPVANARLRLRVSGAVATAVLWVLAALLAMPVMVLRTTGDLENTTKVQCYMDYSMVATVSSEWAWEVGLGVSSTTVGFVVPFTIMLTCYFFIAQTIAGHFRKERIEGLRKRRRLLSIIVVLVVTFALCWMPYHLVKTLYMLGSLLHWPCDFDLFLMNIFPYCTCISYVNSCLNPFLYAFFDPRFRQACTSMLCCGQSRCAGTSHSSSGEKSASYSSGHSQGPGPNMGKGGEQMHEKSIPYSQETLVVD

[2] = target: T1, Apelin receptor; assay: Activity at human APJ receptor expressed in HEK293 cells assessed as dissociation of Galphai1 from Gbetagamma subunit after 5 mins by BRET assay; format: cell-based
[3] = target: T1, Apelin receptor; assay: Activity at GFP10-tagged human APJ receptor expressed in HEK293 cells assessed as induction of RlucII-tagged beta-arrestin-2 recruitment after 30 mins by BRET assay; format: cell-based
[4] = Half life in rat plasma at 1 mM by UPLC-MS analysis; format: ADME, cell-free
In short: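 Male rat plasma incubated with peptide at 37 °C for 2, 4, 7, 24 h (or 10, 20, 60, 120 min for short-lived peptides); quenched with acetonitrile-ethanol (1:1) plus nicotinamide internal standard, then UPLC-MS. Percent remaining fitted to exponential decay for half-life; means ± SEM of three independent experiments. 1 mM is the stock solution.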

CCCC[C@H](NC(=O)[C@@H]1CCCN1C(=O)[C@@H]1C/C=C\C[C@H](NC(=O)[C@H](CCCNC(=N)N)NC(=O)[C@@H]2CCCN2C(=O)[C@H](CCCNC(=N)N)NC(=O)[C@@H]2CCC(=O)N2)C(=O)N[C@@H](CO)C(=O)N[C@@H](Cc2cnc[nH]2)C(=O)N[C@@H](CCCCN)C(=O)N1)C(=O)N1CCC[C@H]1C(=O)N[C@@H](Cc1ccccc1)C(=O)O ([pGlu]RPR[AllylGly]SHK[AllylGly]P[Nle]PF-OH; staple (Z) 5-9)
Ki [1]: 41 nM

CCCC[C@@H]1NC(=O)[C@@H]2CCCN2C(=O)[C@@H](NC(=O)[C@H](CCCCN)NC(=O)[C@H](Cc2cnc[nH]2)NC(=O)[C@H](CO)NC(=O)[C@H](CC(C)C)NC(=O)[C@H](CCCNC(=N)N)NC(=O)[C@@H]2CCCN2C(=O)[C@H](CCCNC(=N)N)NC(=O)[C@@H]2CCC(=O)N2)CCNC/C=C\C[C@H](C(=O)O)NC(=O)[C@@H]2CCCN2C1=O
Ki ([1]; hek293): 206 nM

C=CC[C@H](NC(=O)[C@H](CCCNC(=N)N)NC(=O)[C@@H]1CCCN1C(=O)[C@H](CCCNC(=N)N)NC(=O)[C@@H](N)CC=C)C(=O)N[C@@H](CO)C(=O)N[C@@H](Cc1cnc[nH]1)C(=O)N[C@@H](CCCCN)C(=O)NCC(=O)N1CCC[C@H]1C(=O)N[C@@H](CCCC)C(=O)N1CCC[C@H]1C(=O)N[C@@H](Cc1ccccc1)C(=O)O
Ki [1]: 2.5 nM
EC50 [2]: 0.4 nM
EC50 [3]: 35 nM

C=CC[C@H](NC(=O)[C@H](CC(C)C)NC(=O)[C@H](CCCNC(=N)N)NC(=O)[C@@H]1CCCN1C(=O)[C@H](CC=C)NC(=O)[C@@H]1CCC(=O)N1)C(=O)N[C@@H](Cc1cnc[nH]1)C(=O)N[C@@H](CCCCN)C(=O)NCC(=O)N1CCC[C@H]1C(=O)N[C@@H](CCCC)C(=O)N1CCC[C@H]1C(=O)N[C@@H](Cc1ccccc1)C(=O)O
Ki [1]: 523 nM

CCCC[C@@H]1NC(=O)[C@@H]2CCCN2C(=O)[C@@H](NC(=O)[C@H](CCCCN)NC(=O)[C@H](Cc2cnc[nH]2)NC(=O)[C@H](CO)NC(=O)[C@H](CC(C)C)NC(=O)[C@H](CCCNC(=N)N)NC(=O)[C@@H]2CCCN2C(=O)[C@H](CCCNC(=N)N)NC(=O)[C@@H]2CCC(=O)N2)CCN(S(=O)(=O)c2ccccc2[N+](=O)[O-])C/C=C\C[C@H](C(=O)O)NC(=O)[C@@H]2CCCN2C1=O
Ki ([1]; hek293): 0.1 nM
EC50 ([2]; hek293): 1.7 nM
EC50 ([3]; hek293): 63 nM

C=CC[C@H](NC(=O)[C@H](CO)NC(=O)[C@H](CC(C)C)NC(=O)[C@H](CCCNC(=N)N)NC(=O)[C@H](CC=C)NC(=O)[C@H](CCCNC(=N)N)NC(=O)[C@@H]1CCC(=O)N1)C(=O)N[C@@H](CCCCN)C(=O)NCC(=O)N1CCC[C@H]1C(=O)N[C@@H](CCCC)C(=O)N1CCC[C@H]1C(=O)N[C@@H](Cc1ccccc1)C(=O)O
Ki [1]: 1.9 nM
EC50 [2]: 9.2 nM
EC50 [3]: 274 nM

C=CC[C@H](NC(=O)[C@H](CCCNC(=N)N)NC(=O)[C@@H]1CCCN1C(=O)[C@H](CCCNC(=N)N)NC(=O)[C@@H]1CCC(=O)N1)C(=O)N[C@@H](CO)C(=O)N[C@@H](Cc1cnc[nH]1)C(=O)N[C@@H](CCCCN)C(=O)N[C@@H](CC=C)C(=O)N1CCC[C@H]1C(=O)N[C@@H](CCCC)C(=O)N1CCC[C@H]1C(=O)N[C@@H](Cc1ccccc1)C(=O)O ([pGlu]RPR[AllylGly]SHK[AllylGly]P[Nle]PF-OH)
Ki [1]: 3.9 nM

CCCC[C@H](NC(=O)[C@@H]1CCCN1C(=O)CNC(=O)[C@H](CCCCN)NC(=O)[C@H](Cc1cnc[nH]1)NC(=O)[C@@H]1C/C=C\C[C@H](NC(=O)[C@@H]2CCC(=O)N2)C(=O)N2CCC[C@H]2C(=O)N[C@@H](CCCNC(=N)N)C(=O)N[C@@H](CC(C)C)C(=O)N1)C(=O)N1CCC[C@H]1C(=O)N[C@@H](Cc1ccccc1)C(=O)O
Ki [1]: 509 nM
half-life at 1000 µM [4]: 42 min

C=CC[C@H](NC(=O)CNC(=O)[C@H](CCCCN)NC(=O)[C@H](Cc1cnc[nH]1)NC(=O)[C@H](CC=C)NC(=O)[C@H](CC(C)C)NC(=O)[C@H](CCCNC(=N)N)NC(=O)[C@@H]1CCCN1C(=O)[C@H](CCCNC(=N)N)NC(=O)[C@@H]1CCC(=O)N1)C(=O)N[C@@H](CCCC)C(=O)N1CCC[C@H]1C(=O)N[C@@H](Cc1ccccc1)C(=O)O ([pGlu]RPRL[AllylGly]HKG[AllylGly][Nle]PF-OH)
Ki [1]: 194 nM

C=CC[C@H](NC(=O)[C@H](Cc1ccccc1)NC(=O)[C@@H]1CCCN1C(=O)[C@H](CCCC)NC(=O)[C@H](CC=C)NC(=O)CNC(=O)[C@H](CCCCN)NC(=O)[C@H](Cc1cnc[nH]1)NC(=O)[C@H](CO)NC(=O)[C@H](CC(C)C)NC(=O)[C@H](CCCNC(=N)N)NC(=O)[C@@H]1CCCN1C(=O)[C@H](CCCNC(=N)N)NC(=O)[C@@H]1CCC(=O)N1)C(=O)O ([pGlu]RPRLSHKG[AllylGly][Nle]PF[AllylGly]-OH)
Ki [1]: 445 nM

CCCC[C@@H]1NC(=O)[C@@H]2CCCN2C(=O)[C@@H](NC(=O)[C@H](CCCCN)NC(=O)[C@H](Cc2cnc[nH]2)NC(=O)[C@H](CO)NC(=O)[C@H](CC(C)C)NC(=O)[C@H](CCCNC(=N)N)NC(=O)[C@@H]2CCCN2C(=O)[C@H](CCCNC(=N)N)NC(=O)[C@@H]2CCC(=O)N2)CCNC/C=C\C[C@@H](C(=O)O)NC(=O)[C@@H]2CCCN2C1=O
Ki [1]: 917 nM

C=CC[C@H](NC(=O)[C@H](CO)NC(=O)[C@H](CC(C)C)NC(=O)[C@H](CCCNC(=N)N)NC(=O)[C@@H]1CCCN1C(=O)[C@H](CCCNC(=N)N)NC(=O)[C@@H]1CCC(=O)N1)C(=O)N[C@@H](CCCCN)C(=O)NCC(=O)N1CCC[C@H]1C(=O)N[C@@H](CC=C)C(=O)N1CCC[C@H]1C(=O)N[C@@H](Cc1ccccc1)C(=O)O ([pGlu]RPRLS[AllylGly]KGP[AllylGly]PF-OH)
Ki [1]: 0.3 nM
EC50 [2]: 1 nM
EC50 [3]: 42 nM

C=CC[C@H](NC(=O)[C@H](CC(C)C)NC(=O)[C@H](CCCNC(=N)N)NC(=O)[C@@H]1CCCN1C(=O)[C@H](CCCNC(=N)N)N(CC=C)C(=O)[C@@H]1CCC(=O)N1)C(=O)N[C@@H](Cc1cnc[nH]1)C(=O)N[C@@H](CCCCN)C(=O)NCC(=O)N1CCC[C@H]1C(=O)N[C@@H](CCCC)C(=O)N1CCC[C@H]1C(=O)N[C@@H](Cc1ccccc1)C(=O)O
Ki [1]: 2.9 nM
EC50 [2]: 5.7 nM
EC50 [3]: 232 nM

C=CC[C@H](NC(=O)[C@H](Cc1cnc[nH]1)NC(=O)[C@H](CO)NC(=O)[C@H](CC(C)C)NC(=O)[C@H](CCCNC(=N)N)NC(=O)[C@@H]1CCCN1C(=O)[C@H](CCCNC(=N)N)NC(=O)[C@@H]1CCC(=O)N1)C(=O)NCC(=O)N1CCC[C@H]1C(=O)N[C@@H](CCCC)C(=O)N[C@@H](CC=C)C(=O)N[C@@H](Cc1ccccc1)C(=O)O ([pGlu]RPRLSH[AllylGly]GP[Nle][AllylGly]F-OH)
Ki [1]: 2.3 nM
EC50 [2]: 0.8 nM
EC50 [3]: 58 nM

C=CC[C@H](NC(=O)[C@H](Cc1cnc[nH]1)NC(=O)[C@H](CO)NC(=O)[C@H](CC(C)C)NC(=O)[C@H](CCCNC(=N)N)N(CC=C)C(=O)[C@@H]1CCCN1C(=O)[C@H](CCCNC(=N)N)NC(=O)[C@@H]1CCC(=O)N1)C(=O)NCC(=O)N1CCC[C@H]1C(=O)N[C@@H](CCCC)C(=O)N1CCC[C@H]1C(=O)N[C@@H](Cc1ccccc1)C(=O)O ([pGlu]RP[X3]LSH[AllylGly]GP[Nle]PF-OH)
Ki [1]: 2.7 nM
EC50 [2]: 2.1 nM
EC50 [3]: 91 nM

CCCC[C@@H]1NC(=O)[C@@H](NC(=O)CNC(=O)[C@H](CCCCN)NC(=O)[C@H](Cc2cnc[nH]2)NC(=O)[C@H](CO)NC(=O)[C@H](CC(C)C)NC(=O)[C@H](CCCNC(=N)N)NC(=O)N2CCC[C@H]2C(=O)[C@H](CCCNC(=N)N)NC(=O)[C@@H]2CCC(=O)N2)C/C=C\C[C@@H](C(=O)O)NC(=O)[C@H](Cc2ccccc2)NC(=O)[C@@H]2CCCN2C1=O ({X6-CO}-RLSHKG[AllylGly][Nle]PF[AllylGly]-OH; staple (Z) 7-11)
Ki [1]: 310 nM

C=CC[C@H](NC(=O)[C@H](Cc1cnc[nH]1)NC(=O)[C@H](CO)NC(=O)[C@H](CC(C)C)NC(=O)[C@H](CC=C)NC(=O)[C@@H]1CCCN1C(=O)[C@H](CCCNC(=N)N)NC(=O)[C@@H]1CCC(=O)N1)C(=O)NCC(=O)N1CCC[C@H]1C(=O)N[C@@H](CCCC)C(=O)N1CCC[C@H]1C(=O)N[C@@H](Cc1ccccc1)C(=O)O ([pGlu]RP[AllylGly]LSH[AllylGly]GP[Nle]PF-OH)
Ki [1]: 489 nM

CCCC[C@@H]1NC(=O)[C@@H]2CCCN2C(=O)[C@@H](N)CCN(S(=O)(=O)c2ccccc2[N+](=O)[O-])C/C=C\C[C@@H](C(=O)O)NC(=O)[C@@H]2CCCN2C1=O (H-[X1]P[Nle]P[AllylGly]-OH; staple (Z) 1-5)
Ki [1]: > 10000 nM

CCCC[C@@H]1NC(=O)[C@@H]2CCCN2C(=O)[C@@H](N)CCNC/C=C\C[C@@H](C(=O)O)NC(=O)[C@@H]2CCCN2C1=O (H-[X5]P[Nle]P[AllylGly]-OH; staple (Z) 1-5)
Ki [1]: > 10000 nM

CCCC[C@H](NC(=O)[C@@H]1CCCN1C(=O)CNC(=O)[C@@H]1C/C=C\C[C@H](NC(=O)[C@@H]2CCCN2C(=O)[C@H](CCCNC(=N)N)NC(=O)[C@@H]2CCC(=O)N2)C(=O)N[C@@H](CC(C)C)C(=O)N[C@@H](CO)C(=O)N[C@@H](Cc2cnc[nH]2)C(=O)N1)C(=O)N1CCC[C@H]1C(=O)N[C@@H](Cc1ccccc1)C(=O)O ([pGlu]RP[AllylGly]LSH[AllylGly]GP[Nle]PF-OH; staple (Z) 4-8)
Ki [1]: 6070 nM
